What was measured:
Assay type in all cases: functional, cell-based
[1] = system: L1210; test: Cytotoxicity against mouse L1210 cells after 72 hrs by MTT assay; conditions: L1210, 72 h
Outline: (§1)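 72-h MTT assay on murine cell lines (B16 melanoma, L1210 leukemia) grown in culture. IC50 is the compound concentration needed to reduce the cell population by 50% relative to an untreated control.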

[2] = system: B16; test: Cytotoxicity against mouse B16 cells after 72 hrs by MTT assay; conditions: B16, 72 h; outline: as §1
[3] = system: A10; test: Reduction of cellular microtubules in interphase rat A10 cells
Outline: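 Interphase cellular microtubules scored in A-10 aortic smooth muscle cells after exposure to compound. EC50 is the effective concentration that causes 50% loss of cellular microtubules.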

Row | EC50 [3] | Structure (SMILES) | IC50 [1] | IC50 [2]
1 | – | COc1ccc(C2C=C(c3cc(OC)c(OC)c(OC)c3)NC(=S)N2)cc1OC (stereo unspecified) | 56.3 µM | > 100 µM
2 | – | COc1ccc(OC)c(C2C=C(c3cc(OC)c(OC)c(OC)c3)NC(=S)N2)c1 (stereo unspecified) | 32 µM | 36 µM
3 | – | COc1ccc(C2C=C(c3cc(OC)c(OC)c(OC)c3)NC(=S)N2)cc1[N+](=O)[O-] (stereo unspecified) | > 100 µM | > 100 µM
4 | – | COc1cc(C2=CC(c3ccc(Cl)cc3)NC(=S)N2)cc(OC)c1OC (stereo unspecified) | 48.3 µM | 55.5 µM
5 | – | COc1cc(C2=CC(c3cc(OC)c(OC)c(OC)c3)NC(=S)N2)cc(OC)c1OC (stereo unspecified) | > 100 µM | > 100 µM
6 | – | COc1cc(OC)c(C2C=C(c3cc(OC)c(OC)c(OC)c3)NC(=S)N2)c(OC)c1 (stereo unspecified) | 5.7 µM | 6.3 µM
7 | 2.9 µM | COc1cc(OC)c(C2C=C(c3cc(OC)ccc3OC)NC(=S)N2)c(OC)c1 (stereo unspecified) | 0.4 µM | 6.1 µM
8 | – | COc1ccc(OC)c(C2=CC(c3ccc(OC)c([N+](=O)[O-])c3)NC(=S)N2)c1 (stereo unspecified) | 2.2 µM | 42 µM
9 | – | COc1cccc(C2C=C(c3cc(OC)c(OC)c(OC)c3)NC(=S)N2)c1 (stereo unspecified) | > 100 µM | 59.5 µM
10 | 4.4 µM | COc1ccc(C2C=C(c3cc(OC)c(OC)c(OC)c3)NC(=S)N2)cc1O (stereo unspecified) | 0.5 µM | 6 µM
11 | – | COc1cc(C2=CC(c3ccc([N+](=O)[O-])cc3)NC(=S)N2)cc(OC)c1OC (stereo unspecified) | > 100 µM | > 100 µM
12 | – | COc1ccc(/C=C\c2cc(OC)c(OC)c(OC)c2)cc1O [COMBRETASTATIN A4] | 0.002 µM | 0.003 µM

From ChEMBL document CHEMBL1140976, “1,2,3,4-tetrahydro-2-thioxopyrimidine analogs of combretastatin-A4” (Eur J Med Chem, 2008)
